Source: ChEMBL document CHEMBL1142490, “2-Phenyl-imidazo[1,2-a]pyridine compounds containing hydrophilic groups as potent and selective ligands for peripheral benzodiazepine receptors: synthesis, binding affinity and electrophysiological studies” (J Med Chem, 2008)

Target: T1, GABA-A receptor; alpha-1/beta-2/gamma-2 (Homo sapiens) (UniProt P14867+P47870+P18507)
Experiment: Agonist activity at human recombinant GABAA alpha-1-beta-2-gamma-2L receptor expressed in Xenopus oocytes assessed as change in GABA-induced chloride current amplitude at 10 uM by voltage clamp technique
Type: functional, cell-based
Settings: Oocyte
Procedure, shortened: (§1)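 Xenopus oocytes (stage V–VI, defolliculated) are nuclear-injected with human α1, β2 and γ2L cDNAs (1:1:1) and recorded about 24 h later. Two-electrode voltage clamp at -70 mV, MBS perfusion, room temperature. […] Reported as percent change from control; 5–10 oocytes per concentration.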

| SMILES | Activity |
| --- | --- |
| CN(C(=O)Cc1c(-c2nccs2)nc2c(Cl)cc(Cl)cn12)c1ccccc1 | 19.4% |
| CCCCN(C)C(=O)Cc1c(-c2ccc(Cl)c(N)c2)nc2c(Cl)cccn12 | 10.7% |
| CCCN(CCC)C(=O)Cc1c(-c2nccs2)nc2c(Cl)cc(Cl)cn12 | 60.6% |
| CCCN(CCC)C(=O)Cc1c(-c2ccc(OC(=O)CCC(=O)OC)cc2)nc2c(Cl)cc(Cl)cn12 | 37.5% |
| CN(C(=O)Cc1c(-c2ccc(O)cc2)nc2c(Cl)cc(Cl)cn12)c1ccccc1 | 6.7% |
| CCCN(CCC)C(=O)Cc1c(-c2ccc(O)cc2)nc2c(Cl)cc(Cl)cn12 | 23.8% |
| CCCN(CCC)C(=O)Cc1c(-c2ccc(Cl)cc2)nc2c(NC(=O)CCC(=O)O)cccn12 | 12.3% |
| CCCN(CCC)C(=O)Cc1c(-c2ccc(Cl)cc2)nc2c(NC(=O)CCCC(=O)O)cccn12 | -1.9% |
| CCCCN(C)C(=O)Cc1c(-c2ccc(Cl)c([N+](=O)[O-])c2)nc2c(Cl)cc(Cl)cn12 | -9.6% |
| CCCCN(C)C(=O)Cc1c(-c2ccc(OC)cc2)nc2c(Cl)cc(Cl)cn12 | -16.5% |
| CCCN(CCC)C(=O)Cc1c(-c2ccc([N+](=O)[O-])cc2)nc2c(Cl)cc(Cl)cn12 | -16.6% |
| CCC(C)N(C)C(=O)c1cc2ccccc2c(-c2ccccc2Cl)n1 (configuration not stated) [PK-11195] | 9.4% |
| CCCCN(C)C(=O)Cc1c(-c2ccc(Cl)c([N+](=O)[O-])c2)nc2c(Cl)cccn12 | -20% |
| CCCN(CCC)C(=O)Cc1c(-c2ccc(Cl)c(NC(=O)CCC(=O)O)c2)nc2c(Cl)cc(Cl)cn12 | 10% |

Target: Translocator protein (Rattus norvegicus, UniProt P16257)
Experiment: Displacement of [3H]PK11195 from peripheral benzodiazepine receptor in Sprague-Dawley rat cerebral cortex membrane by liquid scintillation counting
Type: tissue-based
Settings: not given
Procedure, shortened: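 Rat cerebral cortex membranes are washed in PBS, pH 7.4. Incubation with [3H]-ligand (1 nM final), 0.15–0.20 mg protein, 90 min. Filtration on PEI-presoaked GF/B filters, then scintillation counting. Nonspecific binding defined with 10 µM unlabelled ligand. Ki from three experiments in duplicate.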

Chain of Translocator protein (P16257 whole entry, looked up): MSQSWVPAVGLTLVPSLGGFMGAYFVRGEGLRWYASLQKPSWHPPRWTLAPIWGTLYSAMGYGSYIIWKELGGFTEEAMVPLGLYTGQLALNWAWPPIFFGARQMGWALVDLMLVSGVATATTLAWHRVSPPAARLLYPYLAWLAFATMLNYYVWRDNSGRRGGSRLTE

| SMILES | Ki |
| --- | --- |
| CN(C(=O)Cc1c(-c2nccs2)nc2c(Cl)cc(Cl)cn12)c1ccccc1 | 1.44 nM |
| CCCCN(C)C(=O)Cc1c(-c2ccc(Cl)c(N)c2)nc2c(Cl)cccn12 | 1.04 nM |
| CCCN(CCC)C(=O)Cc1c(-c2nccs2)nc2c(Cl)cc(Cl)cn12 | 2.07 nM |
| CCCN(CCC)C(=O)Cc1c(-c2ccc(OC(=O)CCC(=O)OC)cc2)nc2c(Cl)cc(Cl)cn12 | 1.69 nM |
| CN(C(=O)Cc1c(-c2ccc(O)cc2)nc2c(Cl)cc(Cl)cn12)c1ccccc1 | 0.32 nM |
| CCCN(CCC)C(=O)Cc1c(-c2ccc(O)cc2)nc2c(Cl)cc(Cl)cn12 | 1.31 nM |
| CCCN(CCC)C(=O)Cc1c(-c2ccc(Cl)cc2)nc2c(NC(=O)CCC(=O)O)cccn12 | 285 nM |
| CCCN(CCC)C(=O)Cc1c(-c2ccc(Cl)cc2)nc2c(NC(=O)CCCC(=O)O)cccn12 | 118 nM |
| CCCCN(C)C(=O)Cc1c(-c2ccc(Cl)c([N+](=O)[O-])c2)nc2c(Cl)cc(Cl)cn12 | 0.3 nM |
| CCCCN(C)C(=O)Cc1c(-c2ccc(OC)cc2)nc2c(Cl)cc(Cl)cn12 | 0.73 nM |
| CCCN(CCC)C(=O)Cc1c(-c2ccc([N+](=O)[O-])cc2)nc2c(Cl)cc(Cl)cn12 | 0.15 nM |
| CCCCN(C)C(=O)Cc1c(-c2ccc(Cl)c([N+](=O)[O-])c2)nc2c(Cl)cccn12 | 1.16 nM |
| CCCN(CCC)C(=O)Cc1c(-c2ccc(Cl)c(NC(=O)CCC(=O)O)c2)nc2c(Cl)cc(Cl)cn12 | 14.4 nM |

Target: not listed separately
Experiment: Displacement of [3H]flunitrazepam from central benzodiazepine receptor in Sprague-Dawley rat cerebral cortex membrane by liquid scintillation counting
Type: tissue-based
Settings: not given
Procedure, shortened: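 Rat cortical membranes in 50 mM Tris-HCl, pH 7.4, 0.4–0.5 mg protein. Incubated with [3H]flunitrazepam (0.5 nM final) for 60 min at 0 °C. Filtration, then scintillation counting. Nonspecific binding defined with 5 µM diazepam. Ki from three experiments in duplicate.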

| SMILES | Ki |
| --- | --- |
| CN(C(=O)Cc1c(-c2nccs2)nc2c(Cl)cc(Cl)cn12)c1ccccc1 | > 10 nM |
| CCCCN(C)C(=O)Cc1c(-c2ccc(Cl)c(N)c2)nc2c(Cl)cccn12 | 194 nM |
| CCCN(CCC)C(=O)Cc1c(-c2nccs2)nc2c(Cl)cc(Cl)cn12 | > 10 nM |
| CCCN(CCC)C(=O)Cc1c(-c2ccc(OC(=O)CCC(=O)OC)cc2)nc2c(Cl)cc(Cl)cn12 | > 10 nM |
| CN(C(=O)Cc1c(-c2ccc(O)cc2)nc2c(Cl)cc(Cl)cn12)c1ccccc1 | 5130 nM |
| CCCN(CCC)C(=O)Cc1c(-c2ccc(O)cc2)nc2c(Cl)cc(Cl)cn12 | > 10 nM |
| CCCN(CCC)C(=O)Cc1c(-c2ccc(Cl)cc2)nc2c(NC(=O)CCC(=O)O)cccn12 | > 10 nM |
| CCCN(CCC)C(=O)Cc1c(-c2ccc(Cl)cc2)nc2c(NC(=O)CCCC(=O)O)cccn12 | > 10 nM |
| CCCCN(C)C(=O)Cc1c(-c2ccc(OC)cc2)nc2c(Cl)cc(Cl)cn12 | > 10 nM |
| CCCN(CCC)C(=O)Cc1c(-c2ccc([N+](=O)[O-])cc2)nc2c(Cl)cc(Cl)cn12 | > 10 nM |
| CCC(C)N(C)C(=O)c1cc2ccccc2c(-c2ccccc2Cl)n1 (configuration not stated) [PK-11195] | > 10 nM |
| CCCCN(C)C(=O)Cc1c(-c2ccc(Cl)c([N+](=O)[O-])c2)nc2c(Cl)cccn12 | > 10 nM |
| CCCN(CCC)C(=O)Cc1c(-c2ccc(Cl)c(NC(=O)CCC(=O)O)c2)nc2c(Cl)cc(Cl)cn12 | > 10 nM |

Target: T1, GABA-A receptor; alpha-1/beta-2/gamma-2 (Homo sapiens)
Experiment: Agonist activity at human recombinant GABAA alpha-1-beta-2-gamma-2L receptor expressed in Xenopus oocytes assessed as change in GABA-induced chloride current amplitude at 1 uM by voltage clamp technique
Type: functional, cell-based
Settings: Oocyte
Procedure, shortened: as §1

| SMILES | Activity |
| --- | --- |
| CN(C(=O)Cc1c(-c2nccs2)nc2c(Cl)cc(Cl)cn12)c1ccccc1 | -1.2% |
| CCCCN(C)C(=O)Cc1c(-c2ccc(Cl)c(N)c2)nc2c(Cl)cccn12 | 9.5% |
| CCCN(CCC)C(=O)Cc1c(-c2nccs2)nc2c(Cl)cc(Cl)cn12 | 6.3% |
| CCCN(CCC)C(=O)Cc1c(-c2ccc(OC(=O)CCC(=O)OC)cc2)nc2c(Cl)cc(Cl)cn12 | 16.6% |
| CN(C(=O)Cc1c(-c2ccc(O)cc2)nc2c(Cl)cc(Cl)cn12)c1ccccc1 | -5.9% |
| CCCN(CCC)C(=O)Cc1c(-c2ccc(O)cc2)nc2c(Cl)cc(Cl)cn12 | -3.9% |
| CCCN(CCC)C(=O)Cc1c(-c2ccc(Cl)cc2)nc2c(NC(=O)CCC(=O)O)cccn12 | 1.3% |
| CCCN(CCC)C(=O)Cc1c(-c2ccc(Cl)cc2)nc2c(NC(=O)CCCC(=O)O)cccn12 | 7.3% |
| CCCCN(C)C(=O)Cc1c(-c2ccc(Cl)c([N+](=O)[O-])c2)nc2c(Cl)cc(Cl)cn12 | -10.2% |
| CCCCN(C)C(=O)Cc1c(-c2ccc(OC)cc2)nc2c(Cl)cc(Cl)cn12 | 24.8% |
| CCCN(CCC)C(=O)Cc1c(-c2ccc([N+](=O)[O-])cc2)nc2c(Cl)cc(Cl)cn12 | -4.2% |
| CCC(C)N(C)C(=O)c1cc2ccccc2c(-c2ccccc2Cl)n1 (configuration not stated) [PK-11195] | 4.9% |
| CCCCN(C)C(=O)Cc1c(-c2ccc(Cl)c([N+](=O)[O-])c2)nc2c(Cl)cccn12 | 12.1% |
| CCCN(CCC)C(=O)Cc1c(-c2ccc(Cl)c(NC(=O)CCC(=O)O)c2)nc2c(Cl)cc(Cl)cn12 | 11.5% |

Species: Rattus norvegicus
Experiment: Selectivity ratio of Ki for central benzodiazepine receptor to Ki for peripheral benzodiazepine receptor in Sprague-Dawley rat cerebral cortex membrane
Type: tissue-based
Settings: not given

| SMILES | Ratio Ki |
| --- | --- |
| CCCCN(C)C(=O)Cc1c(-c2ccc(Cl)c(N)c2)nc2c(Cl)cccn12 | 187 |
| CN(C(=O)Cc1c(-c2ccc(O)cc2)nc2c(Cl)cc(Cl)cn12)c1ccccc1 | > 1000 |
| CCCN(CCC)C(=O)Cc1c(-c2ccc(O)cc2)nc2c(Cl)cc(Cl)cn12 | > 1000 |
